Test results reported in ChEMBL document CHEMBL4229342, “Synthesis of novel proxyphylline derivatives with dual Anti-Candida albicans and anticancer activity” (Eur J Med Chem, 2018).

Key:
Assay type in all cases: functional
[1] = test system: Candida albicans; assay: Growth inhibition of Candida albicans ATCC 90028 at 0.0313 ug/ml incubated for 18 hrs at 35 degC by broth microdilution method relative to control; details: ATCC 90028, 18 h, read-out: GI
[2] = test system: Candida albicans; assay: Growth inhibition of Candida albicans ATCC 90028 at 1 ug/ml incubated for 18 hrs at 35 degC by broth microdilution method relative to control; details: ATCC 90028, 18 h, read-out: GI
[3] = test system: Candida albicans; assay: Growth inhibition of Candida albicans ATCC 90028 at 0.0625 ug/ml incubated for 4 hrs at 35 degC by broth microdilution method relative to control; details: ATCC 90028, 4 h, read-out: GI
[4] = test system: Candida albicans; assay: Growth inhibition of Candida albicans ATCC 90028 at 8 ug/ml incubated for 4 hrs at 35 degC by broth microdilution method relative to control; details: ATCC 90028, 4 h, read-out: GI
[5] = test system: Candida albicans; assay: Growth inhibition of Candida albicans ATCC 90028 at 0.0625 ug/ml incubated for 18 hrs at 35 degC by broth microdilution method relative to control; details: ATCC 90028, 18 h, read-out: GI
[6] = test system: MCF7; assay: Antiproliferative activity against human MCF7 cells assessed as cell viability at 200 uM after 72 hrs by MTT assay; details: MCF7, 72 h, read-out: Activity
In short: (§1)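 MTT viability assay in CCRF-CEM and MCF-7 cells after 72 h exposure at 25, 50, 100 and 200 µM. Results are relative to control cells without inhibitor in 0.5% DMSO. Done in triplicate; values are means ± SD of three independent experiments.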

[7] = test system: Candida albicans; assay: Growth inhibition of Candida albicans ATCC 90028 at 0.125 ug/ml incubated for 18 hrs at 35 degC by broth microdilution method relative to control; details: ATCC 90028, 18 h, read-out: GI
[8] = test system: Candida albicans; assay: Growth inhibition of Candida albicans ATCC 90028 at 16 ug/ml incubated for 48 hrs at 35 degC by broth microdilution method relative to control; details: ATCC 90028, 48 h, read-out: GI
[9] = test system: Candida albicans; assay: Growth inhibition of Candida albicans ATCC 90028 at 2 ug/ml incubated for 4 hrs at 35 degC by broth microdilution method relative to control; details: ATCC 90028, 4 h, read-out: GI
[10] = test system: Candida albicans; assay: Growth inhibition of Candida albicans ATCC 90028 at 2 ug/ml incubated for 18 hrs at 35 degC by broth microdilution method relative to control; details: ATCC 90028, 18 h, read-out: GI
[11] = test system: Candida albicans; assay: Growth inhibition of Candida albicans ATCC 90028 at 1 ug/ml incubated for 4 hrs at 35 degC by broth microdilution method relative to control; details: ATCC 90028, 4 h, read-out: GI
[12] = test system: CCRF-CEM; assay: Antiproliferative activity against human CCRF-CEM cells assessed as cell viability at 100 uM after 72 hrs by MTT assay; details: read-out: Activity; in short: as §1
[13] = test system: Candida albicans; assay: Growth inhibition of Candida albicans ATCC 90028 at 0.5 ug/ml incubated for 18 hrs at 35 degC by broth microdilution method relative to control; details: ATCC 90028, 18 h, read-out: GI
[14] = test system: Candida albicans; assay: Growth inhibition of Candida albicans ATCC 90028 at 16 ug/ml incubated for 18 hrs at 35 degC by broth microdilution method relative to control; details: ATCC 90028, 18 h, read-out: GI
[15] = test system: MCF7; assay: Antiproliferative activity against human MCF7 cells assessed as cell viability at 100 uM after 72 hrs by MTT assay; details: MCF7, 72 h, read-out: Activity; in short: as §1
[16] = test system: CCRF-CEM; assay: Antiproliferative activity against human CCRF-CEM cells assessed as cell viability at 50 uM after 72 hrs by MTT assay; details: read-out: Activity; in short: as §1
[17] = test system: Candida albicans; assay: Growth inhibition of Candida albicans ATCC 90028 at 0.5 ug/ml incubated for 4 hrs at 35 degC by broth microdilution method relative to control; details: ATCC 90028, 4 h, read-out: GI
[18] = test system: Candida albicans; assay: Fungicidal activity against Candida albicans ATCC 90028 assessed as log reduction in cell viability at 16 ug/ml after 48 hrs at 35 degC
In short: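 MFC assay on C. albicans ATCC 90028 following M27-A3, at the molar equivalent of 16 µg/mL. CFU of treated cells were compared with CFU of the untreated inoculum. Activity is given as lg R = lg CFU/mL control − lg CFU/mL treated, and lg R ≥3 was defined as fungicidal. Values are means of two independent experiments.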

[19] = test system: MCF7; assay: Antiproliferative activity against human MCF7 cells assessed as cell viability at 50 uM after 72 hrs by MTT assay; details: MCF7, 72 h, read-out: Activity; in short: as §1
[20] = test system: Candida albicans; assay: Growth inhibition of Candida albicans ATCC 90028 at 8 ug/ml incubated for 18 hrs at 35 degC by broth microdilution method relative to control; details: ATCC 90028, 18 h, read-out: GI
[21] = test system: Candida albicans; assay: Growth inhibition of Candida albicans ATCC 90028 at 4 ug/ml incubated for 18 hrs at 35 degC by broth microdilution method relative to control; details: ATCC 90028, 18 h, read-out: GI
[22] = test system: Candida albicans; assay: Growth inhibition of Candida albicans ATCC 90028 at 0.25 ug/ml incubated for 18 hrs at 35 degC by broth microdilution method relative to control; details: ATCC 90028, 18 h, read-out: GI
[23] = test system: Candida albicans; assay: Growth inhibition of Candida albicans ATCC 90028 at 0.125 ug/ml incubated for 4 hrs at 35 degC by broth microdilution method relative to control; details: ATCC 90028, 4 h, read-out: GI
[24] = test system: Candida albicans; assay: Growth inhibition of Candida albicans ATCC 90028 at 0.0313 ug/ml incubated for 4 hrs at 35 degC by broth microdilution method relative to control; details: ATCC 90028, 4 h, read-out: GI
[25] = test system: MCF7; assay: Antiproliferative activity against human MCF7 cells assessed as cell viability at 25 uM after 72 hrs by MTT assay; details: MCF7, 72 h, read-out: Activity; in short: as §1
[26] = test system: CCRF-CEM; assay: Antiproliferative activity against human CCRF-CEM cells assessed as cell viability at 200 uM after 72 hrs by MTT assay; details: read-out: Activity; in short: as §1
[27] = test system: CCRF-CEM; assay: Antiproliferative activity against human CCRF-CEM cells assessed as cell viability at 25 uM after 72 hrs by MTT assay; details: read-out: Activity; in short: as §1
[28] = test system: Candida albicans; assay: Growth inhibition of Candida albicans ATCC 90028 at 0.25 ug/ml incubated for 4 hrs at 35 degC by broth microdilution method relative to control; details: ATCC 90028, 4 h, read-out: GI
[29] = test system: Candida albicans; assay: Growth inhibition of Candida albicans ATCC 90028 at 8 ug/ml incubated for 48 hrs at 35 degC by broth microdilution method relative to control; details: ATCC 90028, 48 h, read-out: GI

SMILES	inhibition of growth at 0.0313 µg/mL [1] [%]	inhibition of growth at 1 µg/mL [2] [%]	inhibition of growth at 0.0625 µg/mL [3] [%]	inhibition of growth at 8 µg/mL [4] [%]	inhibition of growth at 0.0625 µg/mL [5] [%]	viability at 200 µM [6] [%]	inhibition of growth at 0.125 µg/mL [7] [%]	inhibition of growth at 16 µg/mL [8] [%]	inhibition of growth at 2 µg/mL [9] [%]	inhibition of growth at 2 µg/mL [10] [%]	inhibition of growth at 1 µg/mL [11] [%]	viability at 100 µM [12] [%]	inhibition of growth at 0.5 µg/mL [13] [%]	inhibition of growth at 16 µg/mL [14] [%]	viability at 100 µM [15] [%]	viability at 50 µM [16] [%]	inhibition of growth at 0.5 µg/mL [17] [%]	log(activity) [18]	viability at 50 µM [19] [%]	inhibition of growth at 8 µg/mL [20] [%]	also measured
CC(Cn1cnc2c1c(=O)n(C)c(=O)n2C)OC(=O)CC(=O)c1ccc(F)cc1 (configuration not stated)	99.7	100	99.3	99.4	99.9	76.8	99.8	99.7	99.3	100	100	43.8	99.7	100	83.8	51.1	99.3	0.9	77.9	99.8	inhibition of growth at 4 µg/mL [21]: 100%; inhibition of growth at 0.25 µg/mL [22]: 99.7%; inhibition of growth at 0.125 µg/mL [23]: 99.5%; inhibition of growth at 0.0313 µg/mL [24]: 98.9%; viability at 25 µM [25]: 88.5%; viability at 200 µM [26]: 20.1%; viability at 25 µM [27]: 83.5%; inhibition of growth at 0.25 µg/mL [28]: 99.3%; inhibition of growth at 8 µg/mL [29]: 99.3%
CC(Cn1cnc2c1c(=O)n(C)c(=O)n2C)OC(=O)CC(=O)c1ccccc1 (configuration not stated)	99.2	99.3	99.1	99.1	99.2	81.8	99.2	99	99.1	99.3	99.1	65.6	99.1	99.7	79.3	88.1	99	0.7	79.8	99.8	inhibition of growth at 4 µg/mL [21]: 99.2%; inhibition of growth at 0.25 µg/mL [22]: 99.1%; inhibition of growth at 0.125 µg/mL [23]: 99%; inhibition of growth at 0.0313 µg/mL [24]: 99.1%; viability at 25 µM [25]: 91.3%; viability at 200 µM [26]: 38.5%; viability at 25 µM [27]: 85.1%; inhibition of growth at 0.25 µg/mL [28]: 99%; inhibition of growth at 8 µg/mL [29]: 99%
COC(C(=O)OC(C)Cn1cnc2c1c(=O)n(C)c(=O)n2C)c1ccc(C(C)(C)C)cc1 (configuration not stated)	99.8	99.8	99	99.5	99.9	35	100	99.2	99.2	99.9	99.4	28.6	99.7	99.8	63.5	55.3	98.9	0.2	79.5	100	inhibition of growth at 4 µg/mL [21]: 99.9%; inhibition of growth at 0.25 µg/mL [22]: 100%; inhibition of growth at 0.125 µg/mL [23]: 99.2%; inhibition of growth at 0.0313 µg/mL [24]: 99.4%; viability at 25 µM [25]: 82.2%; viability at 200 µM [26]: 0%; viability at 25 µM [27]: 75.8%; inhibition of growth at 0.25 µg/mL [28]: 99.3%; inhibition of growth at 8 µg/mL [29]: 99.7%
